Data set [1] deals with HP1α. The conditions noted are these: ref [27]; cited from earlier work.
The subject of data set [2] is DNA (2.5kbp, 4kbp, 10kbp). Put plainly: Phase separation of HP1α with DNA of different length. The format is physicochemical. In outline: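 HP1α was 0.22um-filtered, buffer-exchanged and mixed with dsDNA to 20uM HP1α (12.5–20μM tested) and nanomolar DNA. Buffer was 70mM KCl, 20mM HEPES, 1mM DTT, pH 7.5, in a 7ul reaction at 23°C on Pluronic F-127–treated slides. Imaging used wide-field DIC with a ×40 air objective at t=0 and 60 min.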

For data set [3], the target named is T1, HP1α-DNA condensates (Homo sapiens, UniProt P45973). Put plainly: FRAP of Alexa-488 labeled HP1α in HP1α-DNA condensates. The format is physicochemical. The following applies: for FRAP dynamics of HP1α, in words: HP1α-DNA condensates, all three DNA lengths, no histone peptide. Summed up: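 Alexa-488 maleimide-labeled HP1α (~1%) mixed with unlabeled protein to 20uM in 70mM KCl, 20mM HEPES, 1mM DTT, pH 7.4. DNA 40nM (2.5kbp) to 9nM (10kbp), with or without H3K9me3 peptide up to 42μM, at 23°C. A 0.5–1um area bleached on a spinning-disc confocal. Recovery was fitted to an exponential to give mobile fraction (I0) and half-time ln(2)/β.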

Data set [4] addresses T1, HP1α-DNA condensates. Nature of the data set: Microrheology. It is filed as physicochemical. In outline: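 HP1α at 20 μM with 40nM 2.5kbp, 20nM 4kbp or 9nM 10kbp DNA, with or without 10 or 42μM H3K9me3 peptide. 200nm carboxylated fluorescent beads were embedded and tracked on a spinning-disc confocal (x63/1.4NA oil) at 200ms interval, 1000 frames, 10–50ms exposure, 23°C ± 2°C. Beads near boundaries were avoided. 2D MSD was time- and ensemble-averaged, and α was taken as the log-log slope versus lag time.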

[5] abbreviates: 70mM KCl, 20mM HEPES, 1mM DTT, pH 7.5.
Where [6] appears, read: with HP1α 12.5μM-20μM, 70mM KCl, 20mM HEPES, 1mM DTT, pH 7.5.

Values joined by “and” are separate entries in the source; they are usually repeats but may differ in a detail not shown here. Identical values can stand only once. A value given as a limit tells only on which side of the number the result lay.

T1 sequence (P45973 whole entry): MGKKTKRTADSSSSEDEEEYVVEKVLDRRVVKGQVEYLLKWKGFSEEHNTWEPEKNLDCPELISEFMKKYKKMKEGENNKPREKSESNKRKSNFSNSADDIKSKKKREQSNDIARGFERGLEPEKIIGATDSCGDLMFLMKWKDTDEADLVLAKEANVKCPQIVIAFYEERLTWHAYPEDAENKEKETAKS

In the case of “H3K4me3: human N-terminal histone H3 tail (residues 1–22) with trimethylation of lysine 4, purchased from Bachem”, in data set [1], the “binding of HP1α chromodomain to histone H3 mark” value (“binding of HP1α chromodomain” below) is “does not bind”.

“unmodified H3: unmodified human N-terminal histone H3 tail (residues 1–22), purchased from Bachem”: in data set [1], the “binding of HP1α chromodomain” value is listed as “does not bind”.

Take “HP1α: Recombinantly expressed and purified HP1α (MW = 22kDa) from Biomatik Corporation”: the “morphology with 4kbp DNA (9nM or 15nM) at t=0min and t=60min” value in data set [2] (20μM HP1α, DIC 40x) was “spherical condensates can be seen”. The “morphology change with 10kbp DNA (9nM or 15nM) over 1hour” value in data set [2] (20μM HP1α, t=0min and t=60min, DIC 40x) is reported as “changes in the morphology (from asymmetric to spherical)”. Moreover, in data set [2] (setting [5]), the “assembly morphology with 10kbp DNA” value is recorded as “assemblies with an asymmetric morphology were initially observed before transitioning to spherical droplets”; the “droplet morphology with 2.5kbp and 4kbp DNA” value is reported as “spherical droplets appeared instantaneously”; the “time of transition from asymmetric to spherical droplets with 10kbp DNA” value was not above 1 h. Besides, in data set [2] (same HP1α concentration, 70mM KCl, 20mM HEPES, 1mM DTT, pH 7.5), the “solubility / phase behavior of HP1α in the absence of DNA” value is on record as “remains soluble”. Besides, the “phase separation with DNA” value in data set [2] (three DNA lengths (2500, 4000, 10000 bp) at nanomolar concentrations, 70mM KCl, 20mM HEPES, 1mM DTT, pH 7.5, 23°C, DIC 40x) was “undergoes phase separation”. Also, in data set [2] (setting [6]), the “DNA concentration inducing phase separation, 2500 bp DNA” value amounted to 30 nM and the “DNA concentration inducing phase separation, 10000 bp DNA” value came out at 9 nM. Moreover, the “FRAP dynamics of HP1α, in words” value in data set [3] is “remain dynamic”. Further, in data set [3] (listed as HP1a), the “FRAP dynamics of HP1α, in words” value is recorded as “rapid recovery”. The “average diffusive exponent α, 10kbp DNA condensates” value in data set [4] (20 μM HP1α and 9nM 10kbp DNA, no peptide, 200nm beads, 200ms interval, 23°C) came to 0.58±0.05. For the same substance, the “average diffusive exponent α, 4kbp DNA condensates” value in data set [4] (20 μM HP1α and 20nM 4kbp DNA, no peptide, 200nm beads, 200ms interval, 23°C) came out at 0.72±0.02. For the same substance, the “diffusive exponent α, 2.5kbp DNA condensates” value in data set [4] (20 μM HP1α and 40nM 2.5kbp DNA, no peptide, 200nm beads, 200ms interval, 23°C) was 0.85±0.06 and ~ 0.85±0.06.

On to “H3K9me3: human N-terminal histone H3 tail (residues 1–22) with trimethylated lysine 9, purchased from Bachem [reference compound]”, for which the “binding of HP1α chromodomain” value in data set [1] is “recognizes and binds specifically”. The “mobile fraction of HP1α in condensates with peptide, 10μM peptide” value in data set [3] (H3K9me3 peptide 10μM, Alexa488-HP1α, 2.5kbp DNA condensates, FRAP) was ~ 100%. In data set [4] (2.5kb DNA condensates), the “decrease in α with H3K9me3 compared with lengthening the DNA to 10kbp” value is “more pronounced”.

The record behind these values is article PMC10871333 (bioRxiv, 2024).
